Data published in ChEMBL document CHEMBL3621107, “Ring fusion strategy for synthesis and lead optimization of sulfur-substituted anthra[1,2-c][1,2,5]thiadiazole-6,11-dione derivatives as promising scaffold of antitumor agents” (Eur J Med Chem, 2015).

Legend:
Assay type in all cases: functional
NCI-H322M = test: Cytotoxicity against human NCI-H322M cells after 48 hrs by SRB assay
In short: (§1)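 Second-stage NCI-60 panel run by the NCI Developmental Therapeutics Program, covering nine tumour subpanels. Five concentrations were tested: 0.01, 0.1, 1, 10 and 100 μM. Percentage growth at each level was plotted against log10 drug concentration. GI50, TGI and LC50 were read from these dose-response curves. Subpanel MID values were divided into the full-panel MID to give selectivity ratios.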

MDA-MB-468 = test: Cytotoxicity against human MDA-MB-468 cells after 48 hrs by SRB assay; settings: MDA-MB-468, 48 h; in short: as §1
SK-MEL-28 = test: Cytotoxicity against human SK-MEL-28 cells after 48 hrs by SRB assay; settings: SK-MEL-28, 48 h; in short: as §1
[1] = Cytotoxicity against human renal cancer cells assessed as growth inhibition after 48 hrs by SRB assay; settings: Cancer cell lines
In short: (§2)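 Values come from the NCI-60 five-dose panel (0.01–100 µM). The subpanel MID is the mean GI50 over the lines of that tumour subpanel. The selectivity ratio is the full-panel MID divided by the subpanel MID; 3–6 is rated moderate and >6 high.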

SNB-75 = test: Cytotoxicity against human SNB75 cells after 48 hrs by SRB assay; settings: SNB-75, 48 h
In short: (§3)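 NCI-60 five-dose study run by NCI DTP at 0.01, 0.1, 1, 10 and 100 µM. Percentage growth at each level was plotted against log10 concentration for each line, and GI50, TGI and LC50 were read from the dose-response curves.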

[2] = Cytotoxicity against human CNS cancer cells assessed as growth inhibition after 48 hrs by SRB assay; settings: Cancer cell lines
In short: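 NCI-60 five-dose data (0.01–100 μM) were grouped by tumour subpanel. A subpanel mean (MID) of GI50 was computed for the CNS cancer lines. A selectivity ratio was obtained as full-panel MID divided by subpanel MID: 3–6 counts as moderate, >6 as high.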

[3] = Cytotoxicity against human EKVX cells after 48 hrs by SRB assay
In short: (§4)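 NCI-60 human tumour cell panel screen, second stage, run by the NCI Developmental Therapeutics Program. Compounds were tested at five concentrations (0.01, 0.1, 1, 10 and 100 μM). Percentage growth was plotted against log10 concentration for each cell line. GI50, TGI and LC50 were taken from these dose-response curves.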

HL-60(TB) = test: Cytotoxicity against human HL-60(TB) cells after 48 hrs by SRB assay; settings: HL-60, 48 h
In short: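 NCI Developmental Therapeutics Program 60-cell-line screen, second stage: cells exposed to five concentrations (0.01, 0.1, 1, 10 and 100 μM). Growth is plotted against log10 concentration for each line, and GI50, TGI and LC50 are read from the dose-response curves.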

[4] = Cytotoxicity against human leukemia cells assessed as growth inhibition after 48 hrs by SRB assay; settings: Leukemia cell; in short: as §2
U-251 = test: Cytotoxicity against human U251 cells after 48 hrs by SRB assay; settings: U-251, 48 h; in short: as §3
HCT-116 = test: Cytotoxicity against human HCT116 cells after 48 hrs by SRB assay; settings: HCT-116, 48 h; in short: as §4
SK-MEL-2 = test: Cytotoxicity against human SK-MEL-2 cells after 48 hrs by SRB assay; settings: SK-MEL-2, 48 h; in short: as §1
CCRF-CEM = test: Cytotoxicity against human CCRF-CEM cells after 48 hrs by SRB assay; in short: as §4
NCI-H23 = test: Cytotoxicity against human NCI-H23 cells after 48 hrs by SRB assay; settings: NCI-H23, 48 h; in short: as §1
OVCAR-3 = test: Cytotoxicity against human OVCAR3 cells after 48 hrs by SRB assay; settings: OVCAR-3, 48 h; in short: as §1
SW-620 = test: Cytotoxicity against human SW620 cells after 48 hrs by SRB assay; settings: SW-620, 48 h; in short: as §3
A498 = test: Cytotoxicity against human A498 cells after 48 hrs by SRB assay; settings: A498, 48 h; in short: as §4
SNB-19 = test: Cytotoxicity against human SNB19 cells after 48 hrs by SRB assay; settings: SNB-19, 48 h; in short: as §1
UACC-257 = test: Cytotoxicity against human UACC257 cells after 48 hrs by SRB assay; settings: UACC-257, 48 h; in short: as §3
CAKI-1 = test: Cytotoxicity against human Caki1 cells after 48 hrs by SRB assay; settings: CAKI-1, 48 h; in short: as §4
NCI-H226 = test: Cytotoxicity against human NCI-H226 cells after 48 hrs by SRB assay; settings: NCI-H226, 48 h; in short: as §1
BT-549 = test: Cytotoxicity against human BT549 cells after 48 hrs by SRB assay; settings: BT-549, 48 h; in short: as §4
OVCAR-5 = test: Cytotoxicity against human OVCAR5 cells after 48 hrs by SRB assay; settings: OVCAR-5, 48 h; in short: as §1
[5] = Cytotoxicity against human prostate cancer cells assessed as growth inhibition after 48 hrs by SRB assay; settings: Cancer cell lines; in short: as §2
NCI-H522 = test: Cytotoxicity against human NCI-H522 cells after 48 hrs by SRB assay; settings: NCI-H522, 48 h; in short: as §1
PC-3 = test: Cytotoxicity against human PC3 cells after 48 hrs by SRB assay; settings: PC-3, 48 h; in short: as §1
RPMI-8226 = test: Cytotoxicity against human RPMI8226 cells after 48 hrs by SRB assay; settings: RPMI-8226, 48 h; in short: as §1
HCT-15 = test: Cytotoxicity against human HCT15 cells after 48 hrs by SRB assay; settings: HCT-15, 48 h; in short: as §4
[6] = read-out: LC50 (the source's name)

O=C1c2ccccc2C(=O)c2c1cc(Sc1ccc(F)cc1F)c1nsnc21
GI50 (NCI-H322M): 96.5 µM
LC50 (concentration causing 50% net cell kill) (NCI-H322M): > 100 µM
TGI (NCI-H322M): > 100 µM
GI50 (MDA-MB-468): 0.45 µM
LC50 (MDA-MB-468): 4.19 µM
TGI (MDA-MB-468): 1.52 µM
GI50 (SK-MEL-28): 1.87 µM
TGI (SK-MEL-28): 3.81 µM
CC50 (SK-MEL-28; [6]): 7.75 µM
GI50 [1]: 2.53 µM
GI50 (SNB-75): 1.57 µM
LC50 (concentration killing 50% of cells) (SNB-75): 13.1 µM
TGI (SNB-75): 4.22 µM
GI50 [2]: 5.69 µM
GI50 [3]: 20.8 µM
LC50 [3]: > 100 µM
TGI [3]: 66.5 µM
GI50 (HL-60(TB)): 2.68 µM
LC50 (HL-60(TB)): > 100 µM
TGI (HL-60(TB)): 7.7 µM
GI50 [4]: 2.16 µM
GI50 (U-251): 1.9 µM
LC50 (U-251): 9.94 µM
TGI (U-251): 4.35 µM
GI50 (HCT-116): 1.55 µM
TGI (HCT-116): 3.22 µM
CC50 (HCT-116; [6]): 6.69 µM
GI50 (SK-MEL-2): 2.34 µM
LC50 (SK-MEL-2): 9.41 µM
TGI (SK-MEL-2): 4.69 µM
GI50 (CCRF-CEM): 0.7 µM
LC50 (CCRF-CEM): 57.8 µM
TGI (CCRF-CEM): 6.35 µM
GI50 (NCI-H23): 1.88 µM
LC50 (NCI-H23): 43.1 µM
TGI (NCI-H23): 6.99 µM
GI50 (OVCAR-3): 1.82 µM
TGI (OVCAR-3): 3.44 µM
CC50 (OVCAR-3; [6]): 6.52 µM
GI50 (SW-620): 3.99 µM
LC50 (50% lethal concentration) (SW-620): 69.5 µM
TGI (SW-620): 16.3 µM
GI50 (A498): 2.26 µM
LC50 (concentration killing 50% of cells) (A498): > 100 µM
TGI (A498): 58.5 µM
GI50 (SNB-19): 13.9 µM
LC50 (SNB-19): 68.6 µM
TGI (SNB-19): 30.9 µM
GI50 (UACC-257): 1.59 µM
LC50 (UACC-257): 18 µM
TGI (UACC-257): 4.64 µM
GI50 (CAKI-1): 2.51 µM
LC50 (concentration causing 50% net cell kill) (CAKI-1): > 100 µM
TGI (CAKI-1): 7.04 µM
GI50 (NCI-H226): 3.09 µM
LC50 (concentration killing 50% of starting cells) (NCI-H226): 59.1 µM
TGI (NCI-H226): 11.1 µM
GI50 (BT-549): 3.99 µM
LC50 (BT-549): 43 µM
TGI (BT-549): 17.2 µM
GI50 (OVCAR-5): 8.18 µM
LC50 (OVCAR-5): 63.3 µM
TGI (OVCAR-5): 24 µM
GI50 [5]: 4.13 µM
GI50 (NCI-H522): 3.76 µM
LC50 (concentration giving 50% net cell kill) (NCI-H522): 37.1 µM
TGI (NCI-H522): 12.4 µM
GI50 (PC-3): 1.96 µM
LC50 (concentration killing 50% of cells) (PC-3): 85.7 µM
TGI (PC-3): 6.41 µM
GI50 (RPMI-8226): 2.2 µM
LC50 (RPMI-8226): 63.9 µM
TGI (RPMI-8226): 8.08 µM
GI50 (HCT-15): 2.84 µM
LC50 (HCT-15): 50 µM
TGI (HCT-15): 12.9 µM
